What was measured:
[1] = target: Receptor-type tyrosine-protein kinase FLT3 (Homo sapiens) (UniProt P36888); test: Inhibition of FLT3 (unknown origin) at 30 uM by microfluidic mobility shift assay relative to control
Method in brief: (§1)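 Single-point screen at 30 µM test compound across a 24-kinase panel in a microfluidic assay format. ATP was set near each enzyme's Km,[ATP]. […] The pan-AGC inhibitor H-89 served as an internal control on every assay plate.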

[2] = target: Fibroblast growth factor receptor 1 (Homo sapiens) (UniProt P11362); test: Inhibition of FGFR1 (unknown origin) at 30 uM by microfluidic mobility shift assay relative to control; method in brief: as §1
[3] = target: Insulin-like growth factor 1 receptor (Homo sapiens) (UniProt P08069); test: Inhibition of IGF1R (unknown origin) at 30 uM by microfluidic mobility shift assay relative to control; method in brief: as §1
Sequence of Insulin-like growth factor 1 receptor (Homo sapiens) (P08069 31-736 limits assumed): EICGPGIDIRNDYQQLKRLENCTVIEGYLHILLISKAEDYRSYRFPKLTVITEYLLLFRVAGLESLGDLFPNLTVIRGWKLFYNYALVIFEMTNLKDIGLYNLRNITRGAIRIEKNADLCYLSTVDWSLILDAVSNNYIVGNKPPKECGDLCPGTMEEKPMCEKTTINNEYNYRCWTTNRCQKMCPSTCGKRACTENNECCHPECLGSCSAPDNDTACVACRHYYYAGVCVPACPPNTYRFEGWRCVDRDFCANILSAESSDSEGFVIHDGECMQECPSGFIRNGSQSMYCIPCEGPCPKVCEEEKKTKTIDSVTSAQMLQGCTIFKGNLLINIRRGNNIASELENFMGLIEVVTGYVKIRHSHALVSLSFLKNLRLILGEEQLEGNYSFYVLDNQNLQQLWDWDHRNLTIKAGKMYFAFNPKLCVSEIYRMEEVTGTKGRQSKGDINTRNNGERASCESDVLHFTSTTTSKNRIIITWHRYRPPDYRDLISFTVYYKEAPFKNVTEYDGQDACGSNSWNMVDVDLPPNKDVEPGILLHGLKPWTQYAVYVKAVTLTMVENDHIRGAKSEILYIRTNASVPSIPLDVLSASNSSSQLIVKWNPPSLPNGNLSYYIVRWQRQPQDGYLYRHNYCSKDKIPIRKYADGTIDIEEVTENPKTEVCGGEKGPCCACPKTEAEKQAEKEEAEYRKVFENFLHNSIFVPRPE
Sequence of Insulin-like growth factor 1 receptor (Homo sapiens) (P08069 741-1367 limits assumed): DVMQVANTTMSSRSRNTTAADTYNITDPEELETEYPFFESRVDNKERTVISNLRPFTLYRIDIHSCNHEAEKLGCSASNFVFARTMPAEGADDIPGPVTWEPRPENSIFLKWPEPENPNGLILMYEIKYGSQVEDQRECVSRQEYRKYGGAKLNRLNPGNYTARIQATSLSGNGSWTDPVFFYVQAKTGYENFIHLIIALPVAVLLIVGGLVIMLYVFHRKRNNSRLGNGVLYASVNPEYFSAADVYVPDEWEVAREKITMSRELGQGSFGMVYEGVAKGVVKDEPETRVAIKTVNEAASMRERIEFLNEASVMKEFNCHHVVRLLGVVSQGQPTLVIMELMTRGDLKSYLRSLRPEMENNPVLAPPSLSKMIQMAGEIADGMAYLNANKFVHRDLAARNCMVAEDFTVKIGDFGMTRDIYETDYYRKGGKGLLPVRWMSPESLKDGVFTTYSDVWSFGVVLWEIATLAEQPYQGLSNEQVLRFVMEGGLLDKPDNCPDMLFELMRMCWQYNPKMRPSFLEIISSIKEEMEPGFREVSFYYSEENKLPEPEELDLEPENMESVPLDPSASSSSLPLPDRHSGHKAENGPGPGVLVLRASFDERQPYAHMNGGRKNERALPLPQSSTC

[4] = target: T1, Testis-specific serine/threonine-protein kinase 2 (Homo sapiens) (UniProt Q96PF2); test: Inhibition of TSSK2 (unknown origin) at 30 uM by microfluidic mobility shift assay relative to control
T1 sequence (whole entry): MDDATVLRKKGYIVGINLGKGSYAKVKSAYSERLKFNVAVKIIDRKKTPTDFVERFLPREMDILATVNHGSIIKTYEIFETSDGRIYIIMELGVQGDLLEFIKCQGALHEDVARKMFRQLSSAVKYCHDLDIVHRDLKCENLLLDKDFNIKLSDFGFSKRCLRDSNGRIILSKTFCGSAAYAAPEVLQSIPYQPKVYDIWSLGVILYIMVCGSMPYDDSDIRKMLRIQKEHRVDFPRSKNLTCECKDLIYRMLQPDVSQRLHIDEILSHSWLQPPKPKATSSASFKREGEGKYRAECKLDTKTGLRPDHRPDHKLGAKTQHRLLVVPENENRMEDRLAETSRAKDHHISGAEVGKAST
Method in brief: (§2)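 Single-point screen against a 24-kinase panel in a commercial microfluidic assay format. Compounds were tested at 30 µM, with ATP at approximately the Km,[ATP] of each enzyme. H-89 was included on each assay plate as an internal control.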

[5] = target: Serine/threonine-protein kinase pim-2 (Homo sapiens) (UniProt Q9P1W9); test: Inhibition of PIM2 (unknown origin) at 30 uM by microfluidic mobility shift assay relative to control; method in brief: as §1
Sequence of Serine/threonine-protein kinase pim-2 (Homo sapiens) (Q9P1W9 whole entry, looked up): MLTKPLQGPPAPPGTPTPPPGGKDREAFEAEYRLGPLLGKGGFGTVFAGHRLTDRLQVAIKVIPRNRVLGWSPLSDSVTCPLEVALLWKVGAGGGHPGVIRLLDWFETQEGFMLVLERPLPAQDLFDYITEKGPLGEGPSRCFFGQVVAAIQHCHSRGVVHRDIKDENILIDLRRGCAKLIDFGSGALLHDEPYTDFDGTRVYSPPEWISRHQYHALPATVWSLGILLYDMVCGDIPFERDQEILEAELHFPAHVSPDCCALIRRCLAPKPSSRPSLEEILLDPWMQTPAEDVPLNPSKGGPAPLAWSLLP

[6] = target: Serine/threonine-protein kinase MARK1 (Homo sapiens) (UniProt Q9P0L2); test: Inhibition of MARK1 (unknown origin) at 30 uM by microfluidic mobility shift assay relative to control; method in brief: as §1
Sequence of Serine/threonine-protein kinase MARK1 (Homo sapiens) (Q9P0L2 whole entry, looked up): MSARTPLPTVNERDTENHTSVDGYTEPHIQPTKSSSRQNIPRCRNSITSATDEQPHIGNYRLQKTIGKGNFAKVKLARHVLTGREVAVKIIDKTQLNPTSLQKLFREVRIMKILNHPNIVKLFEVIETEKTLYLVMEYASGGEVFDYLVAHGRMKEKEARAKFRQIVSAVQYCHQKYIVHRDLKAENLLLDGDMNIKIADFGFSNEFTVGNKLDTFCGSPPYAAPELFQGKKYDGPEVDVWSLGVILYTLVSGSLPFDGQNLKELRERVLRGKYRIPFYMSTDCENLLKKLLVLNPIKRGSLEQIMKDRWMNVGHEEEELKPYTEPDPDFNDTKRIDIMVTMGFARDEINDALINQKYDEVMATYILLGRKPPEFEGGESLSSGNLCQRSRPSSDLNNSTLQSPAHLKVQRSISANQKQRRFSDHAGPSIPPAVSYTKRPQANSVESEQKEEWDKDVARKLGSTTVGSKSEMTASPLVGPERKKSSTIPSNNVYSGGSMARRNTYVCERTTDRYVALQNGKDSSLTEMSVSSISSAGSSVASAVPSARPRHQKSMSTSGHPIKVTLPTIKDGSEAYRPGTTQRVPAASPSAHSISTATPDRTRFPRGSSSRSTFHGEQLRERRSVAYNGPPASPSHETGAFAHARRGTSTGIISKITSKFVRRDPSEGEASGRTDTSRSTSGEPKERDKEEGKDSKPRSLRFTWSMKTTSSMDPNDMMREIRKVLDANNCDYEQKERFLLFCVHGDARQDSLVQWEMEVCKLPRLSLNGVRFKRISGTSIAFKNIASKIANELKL

[7] = target: T2, Serine/threonine-protein kinase BRSK1 (Homo sapiens) (UniProt Q8TDC3); test: Inhibition of BRSK1 (unknown origin) at 30 uM by microfluidic mobility shift assay relative to control; method in brief: as §1
T2 sequence (whole entry): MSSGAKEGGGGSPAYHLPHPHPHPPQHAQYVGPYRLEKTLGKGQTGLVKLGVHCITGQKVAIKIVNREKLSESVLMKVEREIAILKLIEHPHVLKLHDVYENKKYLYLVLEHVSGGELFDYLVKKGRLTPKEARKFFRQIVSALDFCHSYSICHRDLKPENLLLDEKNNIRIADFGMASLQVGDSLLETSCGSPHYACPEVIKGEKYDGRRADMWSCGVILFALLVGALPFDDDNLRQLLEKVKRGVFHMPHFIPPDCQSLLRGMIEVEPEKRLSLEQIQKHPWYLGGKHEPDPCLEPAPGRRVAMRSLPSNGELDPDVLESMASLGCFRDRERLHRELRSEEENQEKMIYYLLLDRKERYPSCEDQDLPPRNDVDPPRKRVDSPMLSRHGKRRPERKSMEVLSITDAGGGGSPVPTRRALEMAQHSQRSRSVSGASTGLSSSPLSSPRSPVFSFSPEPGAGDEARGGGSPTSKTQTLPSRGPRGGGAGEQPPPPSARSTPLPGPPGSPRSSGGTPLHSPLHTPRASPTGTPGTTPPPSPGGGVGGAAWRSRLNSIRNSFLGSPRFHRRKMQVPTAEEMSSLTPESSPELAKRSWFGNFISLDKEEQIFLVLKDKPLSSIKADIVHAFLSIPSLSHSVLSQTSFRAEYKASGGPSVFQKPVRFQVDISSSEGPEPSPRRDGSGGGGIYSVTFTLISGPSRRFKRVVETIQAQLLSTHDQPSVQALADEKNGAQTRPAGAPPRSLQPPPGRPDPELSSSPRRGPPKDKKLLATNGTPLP

[8] = target: T3, MAP kinase-activated protein kinase 5 (Homo sapiens) (UniProt Q8IW41); test: Inhibition of PRAK (unknown origin) at 30 uM by microfluidic mobility shift assay relative to control; method in brief: as §2
T3 sequence (whole entry): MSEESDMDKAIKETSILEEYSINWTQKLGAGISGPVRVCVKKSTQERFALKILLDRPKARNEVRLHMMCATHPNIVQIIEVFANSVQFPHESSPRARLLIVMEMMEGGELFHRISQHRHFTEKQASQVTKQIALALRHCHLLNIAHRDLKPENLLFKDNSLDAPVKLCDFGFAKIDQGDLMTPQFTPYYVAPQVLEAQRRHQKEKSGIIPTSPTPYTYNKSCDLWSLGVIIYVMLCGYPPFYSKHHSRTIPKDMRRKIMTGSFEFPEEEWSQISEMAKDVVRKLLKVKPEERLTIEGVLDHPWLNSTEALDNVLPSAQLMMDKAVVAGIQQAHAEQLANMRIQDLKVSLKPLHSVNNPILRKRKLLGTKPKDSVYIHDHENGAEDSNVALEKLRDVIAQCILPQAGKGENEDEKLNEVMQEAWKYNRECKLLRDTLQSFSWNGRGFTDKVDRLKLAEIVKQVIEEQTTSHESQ

[9] = target: Protein kinase C eta type (Homo sapiens) (UniProt P24723); test: Inhibition of PKCeta (unknown origin) at 30 uM by microfluidic mobility shift assay relative to control; method in brief: as §2
Sequence of Protein kinase C eta type (Homo sapiens) (P24723 whole entry): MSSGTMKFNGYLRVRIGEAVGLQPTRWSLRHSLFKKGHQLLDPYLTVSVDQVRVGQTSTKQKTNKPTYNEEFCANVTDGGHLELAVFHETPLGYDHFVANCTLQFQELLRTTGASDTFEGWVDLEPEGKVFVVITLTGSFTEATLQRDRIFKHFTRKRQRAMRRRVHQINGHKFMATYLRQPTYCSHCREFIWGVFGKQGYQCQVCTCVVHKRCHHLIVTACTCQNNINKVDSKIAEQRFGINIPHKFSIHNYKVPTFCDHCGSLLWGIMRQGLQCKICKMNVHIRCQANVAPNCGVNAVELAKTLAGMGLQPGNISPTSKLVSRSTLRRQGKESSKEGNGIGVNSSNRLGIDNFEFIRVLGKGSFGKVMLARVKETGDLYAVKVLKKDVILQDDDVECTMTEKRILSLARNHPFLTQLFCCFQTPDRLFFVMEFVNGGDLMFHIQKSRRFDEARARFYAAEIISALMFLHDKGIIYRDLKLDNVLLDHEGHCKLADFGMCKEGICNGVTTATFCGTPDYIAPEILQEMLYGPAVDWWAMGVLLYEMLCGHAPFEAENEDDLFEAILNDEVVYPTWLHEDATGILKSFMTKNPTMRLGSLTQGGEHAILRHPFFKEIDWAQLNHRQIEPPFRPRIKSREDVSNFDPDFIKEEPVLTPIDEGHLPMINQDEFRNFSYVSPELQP

[10] = target: T4, Serine/threonine-protein kinase 3 (Homo sapiens) (UniProt Q13188); test: Inhibition of MST2 (unknown origin) at 30 uM by microfluidic mobility shift assay relative to control; method in brief: as §1
T4 sequence (whole entry): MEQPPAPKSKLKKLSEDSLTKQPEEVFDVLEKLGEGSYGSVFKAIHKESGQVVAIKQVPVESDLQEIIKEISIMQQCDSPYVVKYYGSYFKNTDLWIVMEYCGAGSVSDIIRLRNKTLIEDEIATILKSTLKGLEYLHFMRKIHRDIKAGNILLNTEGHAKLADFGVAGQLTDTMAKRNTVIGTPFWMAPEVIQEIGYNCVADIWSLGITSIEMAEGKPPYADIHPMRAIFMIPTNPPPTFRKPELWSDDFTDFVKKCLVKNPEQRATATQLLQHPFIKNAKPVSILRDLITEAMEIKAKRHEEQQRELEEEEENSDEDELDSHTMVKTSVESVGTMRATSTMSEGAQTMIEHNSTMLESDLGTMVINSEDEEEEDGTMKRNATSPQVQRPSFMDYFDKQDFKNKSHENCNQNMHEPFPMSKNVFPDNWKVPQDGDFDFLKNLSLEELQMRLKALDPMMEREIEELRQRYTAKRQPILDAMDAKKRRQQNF

[11] = target: RAF proto-oncogene serine/threonine-protein kinase (Homo sapiens) (UniProt P04049); test: Inhibition of c-RAF (unknown origin) at 30 uM by microfluidic mobility shift assay relative to control; method in brief: as §2
Sequence of RAF proto-oncogene serine/threonine-protein kinase (Homo sapiens) (P04049 whole entry): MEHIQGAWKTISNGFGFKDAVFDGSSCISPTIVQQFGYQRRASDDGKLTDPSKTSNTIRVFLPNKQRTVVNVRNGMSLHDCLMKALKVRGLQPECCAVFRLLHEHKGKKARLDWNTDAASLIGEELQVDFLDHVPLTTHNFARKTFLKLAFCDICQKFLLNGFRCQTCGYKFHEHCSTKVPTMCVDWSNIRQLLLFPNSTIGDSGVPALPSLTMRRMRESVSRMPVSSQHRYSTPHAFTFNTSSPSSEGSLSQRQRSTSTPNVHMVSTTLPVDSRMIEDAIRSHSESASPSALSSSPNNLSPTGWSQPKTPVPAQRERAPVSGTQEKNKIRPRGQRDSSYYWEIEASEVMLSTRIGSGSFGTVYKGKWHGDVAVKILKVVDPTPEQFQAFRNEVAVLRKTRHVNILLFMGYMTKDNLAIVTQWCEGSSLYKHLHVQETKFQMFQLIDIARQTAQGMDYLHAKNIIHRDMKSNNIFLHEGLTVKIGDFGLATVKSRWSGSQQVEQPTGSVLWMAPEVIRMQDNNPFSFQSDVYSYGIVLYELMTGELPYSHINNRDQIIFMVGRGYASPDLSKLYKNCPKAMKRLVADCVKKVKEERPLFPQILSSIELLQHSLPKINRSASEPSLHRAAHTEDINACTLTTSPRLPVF

Sequence of Receptor-type tyrosine-protein kinase FLT3 (Homo sapiens) (P36888 whole entry): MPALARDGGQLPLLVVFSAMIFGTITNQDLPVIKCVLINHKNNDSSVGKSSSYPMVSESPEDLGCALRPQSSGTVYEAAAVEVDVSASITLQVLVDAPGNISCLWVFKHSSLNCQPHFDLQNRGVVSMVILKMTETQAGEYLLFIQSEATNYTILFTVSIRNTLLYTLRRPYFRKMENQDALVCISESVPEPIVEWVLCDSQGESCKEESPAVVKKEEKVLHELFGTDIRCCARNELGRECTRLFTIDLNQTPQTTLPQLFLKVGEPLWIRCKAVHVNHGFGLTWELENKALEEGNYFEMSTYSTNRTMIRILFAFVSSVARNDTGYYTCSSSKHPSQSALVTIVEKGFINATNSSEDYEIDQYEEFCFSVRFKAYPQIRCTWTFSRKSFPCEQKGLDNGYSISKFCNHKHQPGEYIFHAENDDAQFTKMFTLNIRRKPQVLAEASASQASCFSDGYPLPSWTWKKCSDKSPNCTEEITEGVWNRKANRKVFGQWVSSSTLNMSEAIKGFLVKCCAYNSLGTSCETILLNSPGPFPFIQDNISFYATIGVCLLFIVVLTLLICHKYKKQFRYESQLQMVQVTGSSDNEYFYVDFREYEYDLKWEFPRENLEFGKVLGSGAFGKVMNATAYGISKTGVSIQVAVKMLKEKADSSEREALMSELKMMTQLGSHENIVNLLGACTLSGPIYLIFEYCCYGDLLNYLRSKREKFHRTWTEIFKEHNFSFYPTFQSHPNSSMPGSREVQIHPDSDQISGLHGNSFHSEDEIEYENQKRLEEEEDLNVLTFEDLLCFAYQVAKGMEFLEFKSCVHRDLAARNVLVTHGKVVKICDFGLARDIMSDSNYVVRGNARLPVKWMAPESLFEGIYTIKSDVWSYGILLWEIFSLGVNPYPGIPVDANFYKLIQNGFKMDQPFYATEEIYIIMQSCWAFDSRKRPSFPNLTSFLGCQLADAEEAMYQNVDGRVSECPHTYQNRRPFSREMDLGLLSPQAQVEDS

inhibition [1] | inhibition [2] | inhibition [3] | inhibition [4] | inhibition [5] | inhibition [6] | inhibition [7] | inhibition [8] | inhibition [9] | inhibition [10] | inhibition [11] | Compound
25% | 27% | 5% | 25% | 4% | 89% | 13% | 14% | 61% | 17% | 13% | c1ccc(C2CCNC3(CCN(c4ncnc5[nH]cnc45)CC3)C2)cc1 (racemic)
28% | 42% | 5% | 7% | 13% | 0% | 10% | 12% | 35% | 18% | 11% | c1ccc(CC2CCC3(CCN(c4ncnc5[nH]cnc45)CC3)NC2)cc1 (racemic)
10% | 44% | 5% | 32% | 21% | 99% | 16% | 8% | 71% | 10% | 15% | c1ccc(CC2CCNC3(CCN(c4ncnc5[nH]cnc45)CC3)C2)cc1 (racemic)

Source: ChEMBL document CHEMBL2417369, “Synthesis and evaluation of heteroaryl substituted diazaspirocycles as scaffolds to probe the ATP-binding site of protein kinases” (Bioorg Med Chem, 2013)
